According to ChEMBL document CHEMBL1212862, “Role of 2',6'-dimethyl-l-tyrosine (Dmt) in some opioid lead compounds” (Bioorg Med Chem, 2010):

Key:
[1] = molecular target: Mu-type opioid receptor (Rattus norvegicus, UniProt P33535); test: Displacement of [3H]DAMGO from mu opioid receptor in Sprague-Dawley rat brain P2 synaptosomal membrane
[2] = molecular target: Delta-type opioid receptor (Rattus norvegicus, UniProt P33533); test: Displacement of [3H]deltorphin 2 from delta opioid receptor in Sprague-Dawley rat brain P2 synaptosomal membrane
Method in brief: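 Equilibrium incubation 2.5 h at 23 °C. Filtration through glass fibre filters pre-soaked in 0.1% polyethylenimine, then three washes in ice-cold buffered 0.1% BSA. Ki by Cheng–Prusoff.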

[3] = organism: Rattus norvegicus; test: Ratio of Ki for Sprague-Dawley rat mu opioid receptor to Ki for Sprague-Dawley rat delta opioid receptor
[4] = molecular target: T1, Delta-type opioid receptor (Mus musculus, UniProt P32300); test: Antagonist activity at delta opioid receptor in mouse vas deference; type: functional; details: read-out: pA2 (converted)
Method in brief: (§1)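 Organ-bath tissue preparations in physiological buffer, pH 7.5, with electrically evoked contractions. Delta antagonism on mouse vas deferens measured against deltorphin II. Mu antagonism on male Hartley guinea pig ileum myenteric plexus longitudinal muscle measured against endomorphin-2. pA2 derived by the Kosterlitz and Watt method.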

[5] = molecular target: T2, Mu-type opioid receptor (Cavia porcellus, UniProt P97266); test: Antagonist activity at mu opioid receptor in Hartley guinea pig small intestine; type: functional, tissue-based; details: read-out: pA2 (converted); method in brief: as §1
[6] = molecular target: T1, Delta-type opioid receptor; test: Agonist activity at delta opioid receptor in mouse vas deference; type: functional
Method in brief: (§2)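 Isolated tissue assay in organ baths with balanced salt solution in physiological buffer, pH 7.5. Delta agonism measured on single mouse vas deferens, mu agonism on myenteric plexus longitudinal muscle strips (2–3 cm) from small intestine of male Hartley guinea pigs. Inhibition of electrically evoked contraction; IC50 (nM) from dose-response curves. DPDPE (MVD) and PL017 (GPI) run as internal standards. Mean ± SE of at least four tissue samples.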

[7] = molecular target: T2, Mu-type opioid receptor; test: Agonist activity at mu opioid receptor in Hartley guinea pig small intestine; type: functional, tissue-based; method in brief: as §2

Mu-type opioid receptor (Rattus norvegicus, UniProt P33535), sequence (P33535 whole entry): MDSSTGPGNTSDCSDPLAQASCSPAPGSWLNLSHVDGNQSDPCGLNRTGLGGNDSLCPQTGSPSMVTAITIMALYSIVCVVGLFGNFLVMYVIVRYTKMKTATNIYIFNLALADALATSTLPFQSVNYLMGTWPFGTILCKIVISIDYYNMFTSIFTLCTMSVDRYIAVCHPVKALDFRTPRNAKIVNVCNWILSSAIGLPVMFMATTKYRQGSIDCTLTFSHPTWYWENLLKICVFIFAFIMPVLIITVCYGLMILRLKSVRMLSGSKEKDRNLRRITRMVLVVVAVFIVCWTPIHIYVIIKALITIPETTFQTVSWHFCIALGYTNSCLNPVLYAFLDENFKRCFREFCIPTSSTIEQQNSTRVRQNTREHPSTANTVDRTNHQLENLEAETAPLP
Delta-type opioid receptor (Rattus norvegicus, UniProt P33533), sequence (P33533 whole entry): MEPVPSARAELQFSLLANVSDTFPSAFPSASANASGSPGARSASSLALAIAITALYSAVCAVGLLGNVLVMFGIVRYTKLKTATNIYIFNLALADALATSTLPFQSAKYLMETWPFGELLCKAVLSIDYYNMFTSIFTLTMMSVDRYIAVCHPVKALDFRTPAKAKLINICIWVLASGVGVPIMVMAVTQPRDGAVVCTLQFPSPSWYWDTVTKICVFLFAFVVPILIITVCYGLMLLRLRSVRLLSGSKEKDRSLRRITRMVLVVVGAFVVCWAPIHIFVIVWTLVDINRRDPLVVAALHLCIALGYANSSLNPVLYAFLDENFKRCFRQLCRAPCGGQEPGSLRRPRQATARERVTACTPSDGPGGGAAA
T2 sequence (P97266 whole entry): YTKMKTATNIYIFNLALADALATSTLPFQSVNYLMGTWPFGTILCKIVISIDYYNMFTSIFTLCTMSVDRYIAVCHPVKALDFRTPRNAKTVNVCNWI
T1 sequence (P32300 whole entry): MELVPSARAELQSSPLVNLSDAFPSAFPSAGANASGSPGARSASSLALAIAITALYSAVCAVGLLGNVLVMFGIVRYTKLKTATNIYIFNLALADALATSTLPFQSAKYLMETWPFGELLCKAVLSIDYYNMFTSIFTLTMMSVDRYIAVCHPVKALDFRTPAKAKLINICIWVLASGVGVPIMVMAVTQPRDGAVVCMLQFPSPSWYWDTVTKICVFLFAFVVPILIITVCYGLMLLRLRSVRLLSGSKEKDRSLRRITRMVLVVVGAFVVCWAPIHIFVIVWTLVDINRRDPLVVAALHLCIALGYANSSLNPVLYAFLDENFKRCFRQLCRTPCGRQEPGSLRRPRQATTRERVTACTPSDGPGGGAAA

Row | SMILES | Ki [1] | Ki [2] | Selectivity ratio [3] | Kb [4] | Kb [5] | IC50 [6] | IC50 [7]
1 | CN(C)[C@@H](Cc1ccc(O)cc1)C(=O)N1Cc2ccccc2C[C@H]1C(N)=O | 1450 nM | 201 nM | 7 | – | – | – | –
2 | CN(C)[C@@H](Cc1c(F)cc(O)cc1F)C(=O)N1Cc2ccccc2C[C@H]1C(N)=O | 596 nM | 176 nM | 3 | – | – | – | –
3 | CN(C)[C@@H](Cc1ccc(O)cc1)C(=O)N1Cc2ccccc2C[C@H]1C(=O)O | 1230 nM | 34.8 nM | 35 | – | – | – | –
4 | N[C@@H](Cc1ccc(O)cc1)C(=O)N1Cc2ccccc2C[C@H]1C(=O)N[C@@H](CC(=O)O)c1nc2ccccc2[nH]1 | 684 nM | 0.177 nM | 3860 | 1.41 nM | – | – | –
5 | Cc1cc(O)cc(C)c1C[C@@H](C(=O)N1Cc2ccccc2C[C@H]1C(N)=O)N(C)C | 511 nM | 0.309 nM | 1660 | 0.126 nM | 501 nM | – | –
6 | N[C@@H](Cc1c(F)cc(O)cc1F)C(=O)N1Cc2ccccc2C[C@H]1C(=O)NCc1nc2ccccc2[nH]1 | 54.5 nM | 1.01 nM | 54 | – | – | 67.3 nM | > 10000 nM
7 | CN(C)[C@@H](Cc1c(F)cc(O)cc1F)C(=O)N1Cc2ccccc2C[C@H]1C(=O)O | 573 nM | 29.2 nM | 20 | – | – | – | –
8 | Cc1cc(O)cc(C)c1C[C@@H](C(=O)N1Cc2ccccc2C[C@H]1C(=O)O)N(C)C | – | 0.118 nM | 20600 | – | 1580 nM | – | –
9 | N[C@@H](Cc1c(F)cc(O)cc1F)C(=O)N1Cc2ccccc2C[C@H]1C(=O)N[C@@H](CC(=O)O)c1nc2ccccc2[nH]1 | 225 nM | 0.162 nM | 1390 | 1.12 nM | – | – | –
10 | N[C@@H](Cc1ccc(O)cc1)C(=O)N1Cc2ccccc2C[C@H]1C(=O)NCc1nc2ccccc2[nH]1 | 66.9 nM | 0.913 nM | 73 | – | – | 50.1 nM | 4220 nM
